Columns and labels:
[1] = molecular target: T1, Histone deacetylase (Homo sapiens) (UniProt Q13547+O15379+Q9UBN7+Q92769+Q9UQL6+Q8WUI4+Q9BY41+Q96DB2+P56524+Q9UKV0+Q969S8); settings: HeLa, at 10 µM
HCT-116 = test: Antiproliferative activity against human HCT116 cells after 5 days by Alamar blue assay; format: functional, cell-based; settings: HCT-116, 120 h
[2] = molecular target: T1, Histone deacetylase (Homo sapiens); settings: HeLa, at 0.1 µM
Histone deacetylase = test: Inhibition of HDAC in human HeLa cells by fluorescent activity assay; format: cell-based
[3] = molecular target: T1, Histone deacetylase (Homo sapiens); settings: HeLa, at 1 µM
[4] = molecular target: T1, Histone deacetylase (Homo sapiens); test: Inhibition of HDAC in human HeLa cells at 50 uM by fluorescent activity assay; format: cell-based
Outline: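 HDAC activity was measured with a commercial fluorescent kit using Fluor de Lys substrate plus developer. Compounds were dissolved in DMSO and stored at -80 °C. Fluorophore release was read at excitation 335 nm and emission 460 nm. All experiments were run in triplicate.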

Row | Structure (SMILES) | inhibition [1] | IC50 (HCT-116) | inhibition [2] | IC50 (Histone deacetylase) | inhibition [3] | inhibition [4]
1 | O=C(CCCC1CCN(C(=O)NCc2ccccc2)CC1)NO | 86% | 0.3 µM | 59% | 0.09 µM | 69% | 
2 | O=C(CCCCCC1CCN(C(=O)Nc2ccccc2)CC1)NO |  |  | 16% |  | 54% | 
3 | O=C(CCN1CCN(S(=O)(=O)Cc2ccccc2)CC1)NO | 1% |  |  |  |  | 38%
4 | O=C(NO)C1CCN(C(=O)Cc2ccccc2)CC1 | 33% |  |  |  |  | 65%
5 | O=C(NO)C1CCN(C(=O)c2ccccc2)CC1 | 0% |  |  |  |  | 16%
6 | O=C(CCCCCC1CCN(C(=O)NCc2ccccc2)CC1)NO |  |  | 20% |  | 62% | 
7 | O=C(CCCCN1CCN(C(=O)Cc2ccccc2)CC1)NO |  |  | 19% |  | 40% | 
8 | O=C(CCN1CCN(C(=O)Cc2ccccc2)CC1)NO | 0% |  |  |  |  | 2%
9 | O=C(CCCC1CCN(S(=O)(=O)c2ccccc2)CC1)NO |  | 2.7 µM |  | 0.54 µM |  | 
10 | O=C(CCCC1CCN(C(=O)Nc2ccccc2)CC1)NO | 86% | 0.7 µM | 53% | 0.1 µM | 81% | 
11 | O=C(NO)C1CCN(S(=O)(=O)Cc2ccccc2)CC1 | 1% |  |  |  |  | 33%
12 | O=C(CCCN1CCN(C(=O)Cc2ccccc2)CC1)NO | 28% |  |  |  |  | 52%
13 | O=C(CCCCC1CCN(S(=O)(=O)c2ccccc2)CC1)NO |  |  | 13% |  | 45% | 
14 | O=C(CC1CCN(C(=O)c2ccccc2)CC1)NO | 7% |  |  |  |  | 41%
15 | O=C(CN1CCN(C(=O)Cc2ccccc2)CC1)NO | 6% |  |  |  |  | 19%
16 | O=C(CN1CCN(S(=O)(=O)c2ccccc2)CC1)NO | 3% |  |  |  |  | 10%
17 | O=C(CN1CCN(S(=O)(=O)Cc2ccccc2)CC1)NO | 16% |  |  |  |  | 51%

Next, values leading:

Row | inhibition [1] | IC50 (HCT-116) | inhibition [2] | IC50 (Histone deacetylase) | inhibition [3] | inhibition [4] | Structure (SMILES)
18 | < 10% |  |  |  |  | 19% | O=C(CCCN1CCN(S(=O)(=O)Cc2ccccc2)CC1)NO
19 |  |  | 4% |  | 9% |  | O=C(CCCCN1CCN(S(=O)(=O)Cc2ccccc2)CC1)NO
20 | 41% |  |  |  |  | 68% | O=C(CC1CCN(S(=O)(=O)c2ccccc2)CC1)NO
21 |  |  | 11% |  | 54% |  | O=C(CCCCC1CCN(C(=O)Cc2ccccc2)CC1)NO
22 |  |  | 9% |  | 12% |  | O=C(CCCCN1CCN(S(=O)(=O)c2ccccc2)CC1)NO
23 | 13% |  |  |  |  | 30% | O=C(CCCN1CCN(C(=O)c2ccccc2)CC1)NO
24 |  |  | 9% |  | 33% |  | O=C(CCC1CCN(S(=O)(=O)c2ccccc2)CC1)NO
25 | 69% | 17.2 µM | 11% | 1.39 µM |  | 77% | O=C(CCCC1CCN(C(=O)c2ccccc2)CC1)NO
26 | 80% | 5.1 µM | 36% | 0.26 µM | 72% | 85% | O=C(CCCC1CCN(C(=O)Cc2ccccc2)CC1)NO
27 | 30% |  |  |  |  | 50% | O=C(CCCN1CCN(S(=O)(=O)c2ccccc2)CC1)NO
28 | 21% |  |  |  |  | 22% | O=C(CC1CCN(S(=O)(=O)Cc2ccccc2)CC1)NO
29 |  |  | 3% |  | 3% |  | O=C(CCN1CCN(C(=O)c2ccccc2)CC1)NO
30 |  |  | 23% |  | 63% |  | O=C(CCCCC1CCN(C(=O)Nc2ccccc2)CC1)NO
31 |  |  | 2% |  | 24% |  | O=C(CCC1CCN(C(=O)Cc2ccccc2)CC1)NO
32 |  |  | 11% |  | 30% |  | O=C(CCC1CCN(C(=O)c2ccccc2)CC1)NO
33 | 14% |  |  |  |  | 44% | O=C(CCN1CCN(S(=O)(=O)c2ccccc2)CC1)NO
34 | 39% |  |  |  |  | 61% | O=C(CC1CCN(C(=O)Cc2ccccc2)CC1)NO
35 |  | 3.2 µM | 12% | 0.84 µM |  | 77% | O=C(CCCC1CCN(S(=O)(=O)Cc2ccccc2)CC1)NO
36 |  |  | 18% |  | 49% |  | O=C(CCCCC1CCN(C(=O)NCc2ccccc2)CC1)NO
37 |  |  | 12% |  | 44% |  | O=C(CCCCC1CCN(C(=O)c2ccccc2)CC1)NO
38 |  |  | 8% |  | 33% |  | O=C(CCC1CCN(S(=O)(=O)Cc2ccccc2)CC1)NO
39 | 29% |  |  |  |  | 50% | O=C(NO)C1CCN(S(=O)(=O)c2ccccc2)CC1
40 |  |  | 3% |  | 9% |  | O=C(CCCCN1CCN(C(=O)c2ccccc2)CC1)NO
